Assay outcomes as filed in PubChem BioAssay.
Compounds with a hit are over-represented: about 1.9% of the library has one in this group of screens.
SR-BI uptake up: activators of SR-BI mediated DiI-HDL uptake, primary screen, ldlA[mSR-BI] CHO cells, DiI fluorescence; 320,000 compounds, 0.096% hits; 3 h; 100 = double the neutral-control signal; activation, % at 12.5 µM;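 active = mean replicate activation of at least 60% and every replicate at or above 60%; inconclusive = mean or all-replicate condition met, but not both; inactive = mean below 60% and not all replicates reaching 60%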;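 also: 0% = median plate neutral-control signal and 100% = twice that signal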
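Assay system: LDL receptor-deficient CHO ldlA cells overexpressing murine SR-BI / Medium: BSA-supplemented, HEPES-buffered Ham's F12, pH 7.4 / Probe or stimulus: DiI-labelled HDL at 10 µg/mL final / Timing: compound with DiI-HDL co-incubation, 3 h at 37 °C / Technique: bottom-read cell fluorescence after medium removal, ex 550/em 595 nm / Measure: HDL uptake via cellular fluorescence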
Glyco luc inh: increase of ERlucT glycosylation luciferase signal, primary screen, N-linked glycosylation inhibitor project, D54 ERlucT cells, luminescence, set 2; AID 588692, 2011; 360,000 compounds, 0.23% hits; D54 ERlucT glycosylation luciferase reporter, 24 h; percent of 100 nM tunicamycin response; reporter increase, % at 12.5 µM;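 active = mean luciferase reporter signal, scaled so untreated is 0 and the glycosylation-blocking control 100, at or above a set limit in every replicate; inconclusive = mean reaches the limit but not every replicate does; inactive = mean below the limit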;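 also: luciferase carries N-glycosylation sites so blocking glycosylation raises the light; 0% = median of neutral control wells and 100% = median of 100 nM tunicamycin wells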
PglD DTNB: C. jejuni PglD acetyltransferase inhibitors, primary screen, biochemical, DTNB colorimetric, single point. UDP-N-acetylbacillosamine N-acetyltransferase PglD (Campylobacter jejuni). purified PglD enzyme, DTNB colorimetric CoA detection. inhibition, % at 12.5 µM. 360,000 compounds, 0.098% hits. AID 602405, 2012; in the data active = inhibition above about 16%, passing the limit was not always enough; inconclusive = no clear call, values can overlap the other calls
SR-BI HDL uptake: inhibitors of SR-BI mediated HDL lipid uptake, primary screen, ldlA[mSR-BI] cells, fluorescence, single point; Scavenger receptor class B member 1 (Mus musculus), Q61009; ldlA[mSR-BI] CHO cells, DiI-HDL uptake fluorescence, 3 h; inhibition, % at 12.5 µM; 320,000 compounds, 0.96% hits; AID 488896, 2010;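 active = mean replicate inhibition of at least 70% and a set share of replicates each scoring 70 or more; inconclusive = meets just one of the two criteria; inactive = fails both criteria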;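 also: 0% = median of neutral control wells and 100% = median of positive control wells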
HIV Env fusion: inhibitors of HIV-1 Env-driven cell-cell fusion, primary screen, HeLa-JRFL effector, CEM21 target cells, luciferase | inhibition, % at 12.3 µM | AID 651610, 2012 | 360,000 compounds, 1.1% hits;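 active = mean replicate inhibition score of at least 50 and every replicate individually at or above 50; inconclusive = only one of the two criteria met; inactive = mean below 50 and not all replicates reaching 50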;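 also: 0% = plate neutral controls and 100% = maraviroc near 300 nM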
Rtt109 HAT inh: inhibitors of C. albicans Rtt109/Vps75 HAT, primary screen, biochemical, ThioGlo CoA-SH fluorescence, plate reader; Histone acetyltransferase RTT109 (Candida albicans (strain SC5314 / ATCC MYA-2876)), …; purified Rtt109/Vps75, 4 h; inhibition, % at 34.9 µM; 330,000 compounds, 0.16% hits;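 active = inhibition of at least 50% in every replicate; inconclusive = best replicate reaches 50% inhibition but some replicates fall short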
Target sequence (Q5AAJ8 whole entry, looked up): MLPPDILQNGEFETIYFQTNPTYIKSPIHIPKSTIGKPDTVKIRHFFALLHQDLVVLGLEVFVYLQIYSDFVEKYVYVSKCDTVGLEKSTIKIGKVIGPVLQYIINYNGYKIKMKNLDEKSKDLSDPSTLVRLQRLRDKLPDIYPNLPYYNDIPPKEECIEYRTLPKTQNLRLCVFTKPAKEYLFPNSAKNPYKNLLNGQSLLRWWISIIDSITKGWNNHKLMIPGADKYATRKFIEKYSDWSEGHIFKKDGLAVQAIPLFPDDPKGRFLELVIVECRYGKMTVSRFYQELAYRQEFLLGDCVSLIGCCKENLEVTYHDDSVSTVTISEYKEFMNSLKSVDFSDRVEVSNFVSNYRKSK
* marks the source's active call; other numbers are inactive results; [ ] = dose if it differs, or a comment.

Screening C/C(=N/NC(=O)c1ccncc1)c1cc2ccc(O)cc2oc1=O returned SR-BI uptake up 22, Glyco luc inh 1, SR-BI HDL uptake -22 and Rtt109 HAT inh -6.
`Cc1nn(C)c(C)c1S(=O)(=O)N(CC(=O)NC1CCCCCC1)c1ccc(C(C)C)cc1` gave SR-BI uptake up 30, Glyco luc inh 1, PglD DTNB 5, SR-BI HDL uptake -30, HIV Env fusion -7 and Rtt109 HAT inh -5.
For C=CCN1CC(=O)N2C(c3ccccc3)c3[nH]c4ccccc4c3C[C@H]2C1=O (stereo not given in full) the results were SR-BI uptake up -78, Glyco luc inh 1, PglD DTNB -2, SR-BI HDL uptake 78* and HIV Env fusion 12.
For COc1ccc(N2CCC(CNC(=O)Nc3ccc(OC)cc3OC)C2)cc1 (stereo not given) the results were SR-BI uptake up -96, Glyco luc inh 0, PglD DTNB 2, SR-BI HDL uptake 96* and Rtt109 HAT inh 5.
For CCOc1cc(/C=C2/NC(=S)NC2=O)ccc1OCc1ccc([N+](=O)[O-])cc1 the results were SR-BI uptake up -73, Glyco luc inh 1, PglD DTNB -3, SR-BI HDL uptake 73* and Rtt109 HAT inh -11.
`C[C@@H]1CN([C@H](C)CO)C(=O)c2cc(NC(=O)Cc3ccccc3)ccc2O[C@@H](C)CCCCO[C@H]1CN(C)S(=O)(=O)c1ccc(Cl)cc1` gave PglD DTNB -3 and HIV Env fusion 28[16.7 µM].
For O=C(NCc1cccnc1)c1cc2nc(-c3ccc4c(c3)OCO4)cc(C(F)(F)F)n2n1 the results were Glyco luc inh 2, HIV Env fusion inconclusive and Rtt109 HAT inh 0.
For COc1ccc(C(=O)CSc2nnc(Cn3cnc4ccccc43)o2)cc1 the results were SR-BI uptake up 23, Glyco luc inh 0, PglD DTNB -2, SR-BI HDL uptake -23, HIV Env fusion 106* and Rtt109 HAT inh -6.
For Cc1nc2ccccc2n1C(C)c1ccccc1 (stereo not given) the results were SR-BI uptake up 8, Glyco luc inh 0, PglD DTNB -3, SR-BI HDL uptake -8, HIV Env fusion 10 and Rtt109 HAT inh -2.
Screening COc1cc2sc3ccc(-c4ccc5[nH]ccc5c4)cc3c(=O)c2cc1OC returned SR-BI uptake up -75, Glyco luc inh -1, PglD DTNB -3, SR-BI HDL uptake 75*, HIV Env fusion -110 and Rtt109 HAT inh 2.
C[C@@H]1CCCCO[C@H](CN(C)C(=O)Nc2ccc(C(F)(F)F)cc2)[C@H](C)CN([C@H](C)CO)C(=O)c2cc(NC(=O)Nc3cccc4ccccc34)ccc2O1 was read as PglD DTNB 2 and HIV Env fusion 9[16.7 µM].
For COc1ccc(NC(=O)N(C)C[C@@H]2OCCCC[C@H](C)Oc3ccc(NC(=O)Nc4c(C)noc4C)cc3C(=O)N([C@@H](C)CO)C[C@@H]2C)cc1 the results were PglD DTNB -2 and HIV Env fusion -7[16.7 µM].
`CC1Cc2ccccc2N1C(=O)Cn1c(=O)oc2cc(S(=O)(=O)N3CCCCC3)ccc21` (stereo not given) gave SR-BI uptake up -80, Glyco luc inh -1, PglD DTNB -2, SR-BI HDL uptake 80*, HIV Env fusion 2 and Rtt109 HAT inh 1.
Screening C[C@@H]1CCCCO[C@@H](CN(C)S(=O)(=O)c2cccs2)[C@@H](C)CN([C@@H](C)CO)C(=O)c2cc(NC(=O)c3ccccc3)ccc2O1 returned PglD DTNB 1 and HIV Env fusion 16[16.7 µM].
`CCOC(=O)C1=C(COC(=O)/C=C/c2cc(OC)c(OC)c(OC)c2)NC(=O)NC1C` (stereo not given) gave SR-BI uptake up -81, Glyco luc inh 6, PglD DTNB 2, SR-BI HDL uptake 81* and Rtt109 HAT inh -2.
Cc1nc2c(-c3ccccc3)c(C)nn2c(C)c1CCC(=O)O was read as SR-BI uptake up 12, Glyco luc inh 2, PglD DTNB -3, SR-BI HDL uptake -12, HIV Env fusion -5 and Rtt109 HAT inh -10.
For CO[C@@H]1CN(C)C(=O)c2cc(NC(C)=O)ccc2OC[C@@H](C)N(C(=O)CC2CC2)C[C@H]1C the results were PglD DTNB -2 and HIV Env fusion -4[16.7 µM].
CCOc1ccc(/C=N/NC(=S)NC2CC3CC2C2C=CCC32)cc1 (stereo not given) was read as SR-BI uptake up 4, Glyco luc inh -2, PglD DTNB 8, SR-BI HDL uptake -4, HIV Env fusion -6 and Rtt109 HAT inh 6.
`COc1ccc(NC(=O)CCNC(=O)c2ccco2)cc1S(=O)(=O)N(C)C` gave SR-BI uptake up -2, Glyco luc inh 2, PglD DTNB -2, SR-BI HDL uptake 2, HIV Env fusion -32 and Rtt109 HAT inh -8.
COc1cc2c(cc1NC(=O)c1cc(-c3ccncc3)nc3ccccc13)oc1ccccc12 was read as SR-BI uptake up -83, Glyco luc inh -4, SR-BI HDL uptake 83*, HIV Env fusion 20 and Rtt109 HAT inh 1.
For Cn1cccc1C(=O)NC(=O)COC(=O)c1cc(S(=O)(=O)N2CCCCC2)ccc1Cl the results were SR-BI uptake up -81, Glyco luc inh 2, PglD DTNB -3, SR-BI HDL uptake 81*, HIV Env fusion -6 and Rtt109 HAT inh 17.
Screening COCCn1c(SC(C)C(=O)NC2CCCCC2C)nc2ccccc2c1=O (stereo not given) returned SR-BI uptake up -2, Glyco luc inh 1, PglD DTNB -5, SR-BI HDL uptake 2, HIV Env fusion 75* and Rtt109 HAT inh 7.
`O=C(COc1ccc(-c2nnco2)cc1)Nc1ccc(C(F)(F)F)cc1` gave SR-BI uptake up -19, Glyco luc inh -2, SR-BI HDL uptake 19, HIV Env fusion 55* and Rtt109 HAT inh 3.
For Cc1cc(C(=O)CN2C(=O)c3ccccc3S2(=O)=O)c(C)n1CC1CCCO1 (stereo not given) the results were SR-BI uptake up 10, Glyco luc inh -18, PglD DTNB -2, SR-BI HDL uptake -10, HIV Env fusion 115* and Rtt109 HAT inh 5.
For CN(C(=O)c1cncc(Br)c1)C1C2CC3CC(C2)CC1C3 (stereo not given) the results were SR-BI uptake up 1, Glyco luc inh 1, PglD DTNB -5, SR-BI HDL uptake -1, HIV Env fusion 34 and Rtt109 HAT inh 59*.
For C[C@@H]1CCCCO[C@H](CN(C)C(=O)Nc2ccc(F)cc2)[C@H](C)CN([C@H](C)CO)C(=O)c2cc(NC(=O)CCC(F)(F)F)ccc2O1 the results were PglD DTNB 3 and HIV Env fusion 31[16.7 µM].
For c1ccc(Nc2nc(-c3cccs3)cs2)nc1 the results were SR-BI uptake up 8, Glyco luc inh -11, PglD DTNB -1, SR-BI HDL uptake -8 and Rtt109 HAT inh 6.
COc1ccc(CNC(=O)c2cccc3c(-c4cccc(C(N)=O)c4)coc23)cc1OC was read as Glyco luc inh 60*, PglD DTNB 5 and HIV Env fusion 27.
